Test system: MS2 coat protein
Assay: apparent Kd, MS2 coat protein; higher = weaker binding; RNA-MaP array; FMN 200 µM where present
Method in brief: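 The apparent Kd is reported as the median of filtered per-cluster binding-curve fits. To get these curves, designs transcribed by stalled E. coli RNA polymerase on Illumina sequencing-chip clusters were titrated with SNAP-549-labelled MS2 coat protein from 0.7 or 1.5 nM, doubling to 3 µM. Titrations were run without and then with constant ligand in 100 mM Tris-HCl pH 7.5, 80 mM KCl, 4 mM MgCl2, BSA, DTT, yeast tRNA and Tween-20, and green signal was normalised to red-channel RNA signal and control-cluster median Fmax.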

[1] = designed as: ON switch for flavin mononucleotide, no ligand
[2] = ligand present: flavin mononucleotide, designed as: ON switch for flavin mononucleotide
[3] = designed as: OFF switch for flavin mononucleotide, no ligand
[4] = ligand present: flavin mononucleotide, designed as: OFF switch for flavin mononucleotide

Sequence | apparent Kd [1] [nM] | apparent Kd [2] [nM] | apparent Kd [3] [nM] | apparent Kd [4] [nM]
CUGCUCGUAGAGAAGGCGUGGGCACAUGAGGAUCACCCAUGUCGCAGUACGAGGAUAUUUGCCGGCCCGCCCAAAAUGGCGCGG | 501 | 119 | – | –
CUGCUGGAGCUUUGCUCUAGUCGUACAUGAGGAUCACCCAUGUAGGAUAUGGUAGGCUUUGCUUACUAGAAGGAUAGAGUGGUC | – | – | 76.4 | 32.8
CUGCUUCGCUAAGGAUAUCACAUUGUCGAUCUGCGUGCAGCCUCCUGACAUGAGGAUCACCCAUGUGAGAAGGUAGACGACGUG | – | – | 19.4 | 22.5
CUGGAUAGAGGAUAUUGUACUGCUGACAUGAGGAUCACCCAUGUAUGUUAACUCGGCCGUCGAGAAGGCUAACAAG | – | – | 37.7 | 17.9
CUGGAUCACGCAGGAUAUUACAUGAGGAUCACCCAUGUCAGGACUGCAAUAUCGUCUCCUCAUUGUGAGAAGGGCGGAAUCAUU | – | – | 17.7 | 86.8
CUGUAUCGGUCAGGAUAUGUGCGUAAACUGUGAACAGAAGGGACCGUACAUGAGGAUCACCCAUGUCCGGGACUCCUUAUGCCU | – | – | 18.1 | 22.2
CUGUUUGUAGGAUAUACAUGCGGAACCCUCUUCAUGGAAAGACAUGAGGAUCACCCAUGUAGAAGGAUGAAGAG | – | – | 19.7 | 17.9
CUUAUGUAAGGAUAUCAGUAGUAAAAAAAUAAAAUUACUACUGAGAAGGUACAUGAGGAUCACCCAUGUAUCUU | – | – | 17.6 | 14
CUUAUGUGAGGAUAUGUACAGAAAAAACUGGGUGUAACUGUACAGAAGGCACAUGAGGAUCACCCAUGUGCCUU | – | – | 16.9 | 13.8
CUUCAGUCAGGAUAUGUUAAUCUCGCCACUCCGCGAACCGGACAGAAGGGACAUGAGGAUCACCCAUGUUAAAC | – | – | 30.4 | 19.5
CUUCAUUGUUGAGGAUAUAAUUAUAGGAUGUAGUUAGAAGGCGAACAUGAGGAUCACCCAUGUCAGGCAUGGAGACCCUUGACC | – | – | 519 | 624
CUUCGACAUGAGGAUCACCCAUGUCAGGAUAUUGUUUAUCUGGUUUUUUACAGAUAUGCAAGAAGGGAUGUGUU | – | – | 28.5 | 23.1
CUUCGUAUAGAGGAUAUAGGAUACUACGGUGUCCUAGAAGGCUGUACAUGAGGAUCACCCAUGUACUUCAGAUC | – | – | 11.7 | 13.5
CUUCUGUGAGGAUAUGUUAGCUCCCAGCAAGUCGCUGAGAGACAGAAGGCACAUGAGGAUCACCCAUGUGGGCG | – | – | 35.1 | 177
CUUUAGCUAGGAUAUACAUGAGGAUCACCCAUGUUAGCGGUCCAUUGGGCCGCGGGUUGUAGAAGGAGCAUUAA | – | – | 30.8 | 56.8
CUUUAGUGAGGAUAUCAGUAGUAAUACAAUAGUAUUACUACUGAGAAGGCACAUGAGGAUCACCCAUGUUCUUC | – | – | 17.3 | 50
CUUUGAUGAGGAUAUCGAGGUUAGUACAUGAGGAUCACCCAUGUUAUCCAGGUGUCGGUUCGAGAAGGUAUUGGAC | – | – | 16.7 | 18.5
CUUUUACAUGAGGAUCACCCAUGUUAUGGCGGGUCAGGAUAUAGAUCGGAUGCGUUCUGUCUAGAAGGGACAUGUU | 52.2 | 33.4 | – | –
CUUUUACAUGAGGAUCACCCAUGUUCUGGCGGGUCAGGAUAUAGAUCGGAUGCGUUCUGUCUAGAAGGGACAUGUU | 67.3 | 38.1 | – | –
CUUUUGUGAGGAUAUCAGGUGUGCUAGCGUACUGGUACAUCUGAGAAGGCACAUGAGGAUCACCCAUGUUUCUA | – | – | 84.9 | 74.2
CUUUUGUGAGGAUAUCAGUAGUAAAUAAAUAAUAUUACUACUGAGAAGGCACAUGAGGAUCACCCAUGUUCCUC | – | – | 42.6 | 253
CUUUUGUGAGGAUAUCAGUAGUAAUAUAAUAGUAUUACUACUGAGAAGGCACAUGAGGAUCACCCAUGUUCCUC | – | – | 27.4 | 50.3
CUUUUGUGAGGAUAUCAGUAGUAUAUAAAUAAAAUUACUACUGAGAAGGCACAUGAGGAUCACCCAUGUUCCUC | – | – | 39.2 | 164
CUUUUGUGAGGAUAUCUGGCUUCGAUCGUGAGAUCGAGGCUAGAGAAGGCACAUGAGGAUCACCCAUGUACCUC | – | – | 24.3 | 149
CUUUUGUGAGGAUAUGUGGCUUCGAUCGUGAGAUCGAGGCUACAGAAGGCACAUGAGGAUCACCCAUGUUCCUC | – | – | 60.4 | 777
CUUUUGUGAGGAUAUUAGUAGUAAAAAAAUAAAAUUACUACUGAGAAGGCACAUGAGGAUCACCCAUGUUCCUC | – | – | 31.4 | 213
CUUUUGUGAGGAUAUUAGUAGUAAAUAAAUAAAAUUACUUCUGAGAAGGCACAUGAGGAUCACCCAUGUUCCUC | – | – | 30.6 | 123
CUUUUGUGAGGAUAUUAGUAGUAAUUAAAUAAAAUUACUACUGAGAAGGCACAUGAGGAUCACCCAUGUUCCUC | – | – | 33.9 | 158
